Results as given in article PMC5069578 (Journal of Clinical Pharmacology, 2016).
Where a name gives a salt, the structure may show the parent alone. Read-outs that look alike come from different tables or passages of the source.

Columns and labels:
[1] = healthy volunteers and patients with advanced solid tumors; cited from earlier work
[2] = Safety and tolerability; format: in vivo, human
Procedure, shortened: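 Adverse events recorded throughout treatment and up to 30 days after last dose or start of subsequent antineoplastic therapy, graded by NCI CTCAE v4.03. Safety population comprised all patients given at least 1 dose of test compound (single 4-mg oral doses on days 1 and 15, fasted/fed crossover).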

[3] = cited from earlier work
[4] = ref Takeda, data on file; cited from earlier work
[5] = ref Takeda, data on file; cited from earlier work; remark: listed apart in the source
[6] = format: in vivo, human; details: for half-life / AUC(0-t) / Cmax / Tmax: human, plasma, 4 mg; for half-life: oral, Geometric mean (%CV) terminal half-life, N = 4; for AUC(0-t) / Cmax / Tmax: po, single 4-mg oral dose, n = 15; for AUC(0-t): Geometric mean AUC0-216 (%CV); for Cmax: Geometric mean Cmax (%CV); for Tmax: Median Tmax (range)
Procedure, shortened: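 Randomized 2-period, 2-sequence crossover: 4-mg immediate-release capsule on day 1 and day 15, either fasted (~10 h overnight) or fed (high-fat meal begun ≥30 min predose), alternating between periods; no food 4 h postdose. Plasma sampled predose to 216 h, LC-MS/MS (linear 0.5–500 ng/mL). Noncompartmental parameters; log AUC0-216 and Cmax by ANOVA (treatment, sequence, period fixed; patient-within-sequence random), back-transformed LS-mean ratios with 90% CIs.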

[7] = Biopharmaceutics Classification System; format: physicochemical; details: from solubility and permeability
[8] = under physiological conditions; cited from earlier work
[9] = fed vs fasted, ANOVA on log-transformed values

In the case of `CS(=O)(=O)CCNCc1ccc(-c2ccc3ncnc(Nc4ccc(OCc5cccc(F)c5)c(Cl)c4)c3c2)o1` [lapatinib], the “Change in bioavailability when administered with a high-fat breakfast” value [1] is listed as “large increases”.

For `CC(C)C[C@H](NC(=O)CNC(=O)c1cc(Cl)ccc1Cl)B(O)O` [ixazomib], the “On-study deaths considered related to ixazomib” value ([2]; 3 on-study deaths) was “None”, the “Drug-related, reversible grade 1 peripheral neuropathy” value ([2]; 24 patients) was 1 case and the “Patients with TEAEs resulting in dose reduction” value ([2]; 24 patients) was 4%. For the same molecule, the “Patients with any-grade drug-related TEAEs” value ([2]; 24 patients) was 83%, the “Patients with any-grade drug-related fatigue” value ([2]; 24 patients) was 25% and the “Patients with any-grade drug-related nausea” value ([2]; 24 patients) was 50%. The “Patients with any-grade drug-related vomiting” value ([2]; 24 patients) was 58%, the “Patients with at least 1 grade ≥3 TEAE” value ([2]; 24 patients) was 54% and the “Patients with at least 1 grade ≥3 drug-related TEAE” value ([2]; 24 patients) was 21%. The “Patients with drug-related serious AE” value ([2]; 24 patients) was 8%, the “Patients with grade ≥3 drug-related anemia” value ([2]; 24 patients) was 8% and the “Patients with grade ≥3 drug-related dehydration” value ([2]; 24 patients) was 4%. For the same molecule, the “Patients with grade ≥3 drug-related fatigue” value ([2]; 24 patients) was 4%, the “Patients with grade ≥3 drug-related peripheral edema” value ([2]; 24 patients) was 4% and the “Patients with grade ≥3 drug-related vomiting” value ([2]; 24 patients) was 4%. For the same molecule, the “Patients with vomiting leading to dose modification” value ([2]; 24 patients) was 8%, the “AE leading to discontinuation” value ([2]; safety population N = 24) was 7 (29) n (%) and the “Any AE” value ([2]; safety population N = 24) was 24 (100) n (%). For the same molecule, the “Any drug-related AE” value ([2]; safety population N = 24) was 20 (83) n (%), the “Any drug-related grade ≥3 AE” value ([2]; safety population N = 24) was 5 (21) n (%) and the “Any drug-related serious AE” value ([2]; safety population N = 24) was 2 (8) n (%). For the same molecule, the “Any grade ≥3 AE” value ([2]; safety population N = 24) was 13 (54) n (%), the “Any serious AE” value ([2]; safety population N = 24) was 12 (50) n (%) and the “Any-grade drug-related AE: anemia” value ([2]; safety population N = 24) was 4 (17) n (%). For the same molecule, the “Any-grade drug-related AE: asthenia” value ([2]; safety population N = 24) was 2 (8) n (%), the “Any-grade drug-related AE: chills” value ([2]; safety population N = 24) was 2 (8) n (%) and the “Any-grade drug-related AE: constipation” value ([2]; safety population N = 24) was 2 (8) n (%). The “Any-grade drug-related AE: decreased appetite” value ([2]; safety population N = 24) was 3 (13) n (%), the “Any-grade drug-related AE: diarrhea” value ([2]; safety population N = 24) was 3 (13) n (%) and the “Any-grade drug-related AE: fatigue” value ([2]; safety population N = 24) was 6 (25) n (%). The “Any-grade drug-related AE: nausea” value ([2]; safety population N = 24) was 12 (50) n (%), the “Any-grade drug-related AE: thrombocytopenia” value ([2]; safety population N = 24) was 2 (8) n (%) and the “Any-grade drug-related AE: vomiting” value ([2]; safety population N = 24) was 14 (58) n (%). For the same molecule, the “Any-grade drug-related AE: weight loss” value ([2]; safety population N = 24) was 4 (17) n (%), the “Grade ≥3 drug-related AE: anemia” value ([2]; safety population N = 24) was 2 (8) n (%) and the “Grade ≥3 drug-related AE: dehydration” value ([2]; safety population N = 24) was 1 (4) n (%). The “Grade ≥3 drug-related AE: fatigue” value ([2]; safety population N = 24) was 1 (4) n (%), the “Grade ≥3 drug-related AE: peripheral edema” value ([2]; safety population N = 24) was 1 (4) n (%) and the “Grade ≥3 drug-related AE: vomiting” value ([2]; safety population N = 24) was 1 (4) n (%). The On-study deaths ([2]; safety population N = 24) was 3 (13) n (%), the “Any-grade drug-related AE: rash” value ([2]; safety population N = 24, includes follicular rash, intermittent dark skin lesion, macular rash, maculopapular rash, pruritus) was 5 (21) n (%) and the Absolute oral bioavailability ([3]; 226 adult cancer patients, immediate-release capsules, estimated) was 60%. The “Dose and time dependence of PK” value [3] was “dose‐ and time‐independent PK”, the Solubility [4] was “highly soluble” and the Permeability [5] was “moderate”. The “Ratio of period 2 AUC to period 1 AUC (period effect)” value ([6]; ANOVA analysis, period 2 (day 15) vs period 1 (day 1)) was 2.21, the “Delay of median Tmax under fed conditions compared with fasted state” value ([6]; fed vs fasted) was “approximately 3 hours” and the “Reduction in peak plasma concentration (Cmax)” value ([6]; fed vs fasted) was 69%. The “Reduction in total systemic exposure (AUC)” value ([6]; fed vs fasted) was 28%, the “Least-squares geometric mean ratio (90%CI) of AUC0-216 (test/reference)” value [6, 9] was 0.72 (0.58‐0.89) and the “Least-squares geometric mean ratio (90%CI) of Cmax (test/reference)” value [6, 9] was 0.31 (0.21‐0.45). The half-life ([6]; day 1, fasted) was 189 h, the half-life ([6]; day 1, fed) was 198 h and the AUC(0-t) ([6]; fasted (reference)) was 1470 ng·h/mL. The AUC(0-t) ([6]; fed (test)) was 999 ng·h/mL, the Cmax ([6]; fasted (reference)) was 77 ng/mL and the Cmax ([6]; fed (test)) was 22.8 ng/mL. The Tmax ([6]; fasted (reference), immediate-release capsule) was 1.02 h, the Tmax ([6]; fed (test, high-calorie high-fat meal)) was 4 h and the “Biopharmaceutics Classification System (BCS) class” value [7] was “class 3”.

In the case of `CC(C)C[C@H](NC(=O)CNC(=O)c1cc(Cl)ccc1Cl)B1OC(=O)C(CC(=O)O)(CC(=O)O)O1` [ixazomib citrate], the “Hydrolysis to the biologically active boronic acid, ixazomib” value [8] is listed as “rapid hydrolysis”.
